Drawing on ChEMBL document CHEMBL3124771, “Design, synthesis and antitubercular evaluation of novel series of N-[4-(piperazin-1-yl)phenyl]cinnamamide derivatives” (Eur J Med Chem, 2014), this text covers MIC90, IC50 and selectivity ratio for 53 compounds.

Values after ≈ are worked out from the molar mass of the structure shown.

The first series concerns Mycobacterium tuberculosis. The series is described as follows: Antitubercular activity against Mycobacterium tuberculosis H37Rv after 7 days by resazurin microtitre assay. Format: functional. The following applies: 168 h. The gist of the method: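 M. tb H37Rv in Middlebrook 7H9 broth; compounds dissolved in DMSO (2 mg/ml stock), serially diluted in 96-well plate to 1.56–50 μg/ml, 100 μl cell suspension per well. After 7 days, 0.02% w/v resazurin added, incubated 1 more day; MIC = lowest concentration preventing blue-to-pink colour change (>90% inhibition), read visually. Isoniazid reference.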
A general note: Alamar Blue is a resazurin reagent that responds to reducing activity.
Regarding `O=C(/C=C/c1ccc([N+](=O)[O-])cc1)Nc1ccc(N2CCN(C(=O)c3ccccc3C(F)(F)F)CC2)c(F)c1`, the MIC90 (as a rule, the lowest concentration that inhibits either 90% of growth or 90% of the strains tested, depending on the study) was over 50 µg/mL. Still for that read-out and setting: next, `CC(C)(C)OC(=O)N1CCN(c2ccc(NC(=O)/C=C/c3ccc([N+](=O)[O-])cc3)cc2F)CC1`: 50 µg/mL (≈ 106 µM); `COC(=O)N1CCN(c2ccc(NC(=O)/C=C/c3ccccc3)cc2F)CC1`: over 50 µg/mL.

Turning to `O=C(/C=C/c1ccc([N+](=O)[O-])cc1)Nc1ccc(N2CCN(C(=O)Oc3ccccc3)CC2)c(F)c1`, the MIC90 was over 50 µg/mL. Same read-out and setting: for `CC(C)(C)OC(=O)N1CCN(c2ccc(NC(=O)/C=C/c3ccccc3)cc2)CC1` the value was 12.5 µg/mL (≈ 30.7 µM); for `O=C(/C=C/c1ccccc1)Nc1ccc(N2CCN(C(=O)c3ccccc3C(F)(F)F)CC2)cc1`, 50 µg/mL (≈ 104 µM); for `O=C(/C=C/c1ccc([N+](=O)[O-])cc1)Nc1ccc(N2CCN(C(=O)c3ccccc3C(F)(F)F)CC2)cc1`, over 50 µg/mL.

Regarding `O=C(/C=C/c1ccc([N+](=O)[O-])cc1)Nc1ccc(N2CCNCC2)c(F)c1`, the MIC90 amounted to 12.5 µg/mL (≈ 33.7 µM). Same read-out and setting: for `COC(=O)N1CCN(c2ccc(NC(=O)/C=C/c3ccc([N+](=O)[O-])cc3)cc2F)CC1` the value was over 50 µg/mL; for `CCN1CCN(c2ccc(NC(=O)/C=C/c3ccc([N+](=O)[O-])cc3)cc2F)CC1`, over 50 µg/mL; for `CCOC(=O)N1CCN(c2ccc(NC(=O)/C=C/c3ccccc3)cc2)CC1`, over 50 µg/mL. Still for that read-out and setting: for `NNC(=O)c1ccncc1` [ISONIAZID] the value was 0.39 µg/mL (≈ 2.84 µM); for `CN1CCN(c2ccc(NC(=O)/C=C/c3ccccc3)cc2F)CC1`, 25 µg/mL (≈ 73.7 µM). With `O=C(/C=C/c1ccccc1)Nc1ccc(N2CCN(C(=O)c3ccc([N+](=O)[O-])cc3)CC2)cc1`, the MIC90 was over 50 µg/mL.

In the case of `CCN1CCN(c2ccc(NC(=O)/C=C/c3ccc([N+](=O)[O-])cc3)cc2)CC1`, the MIC90 was 12.5 µg/mL (≈ 32.9 µM).

`O=C(/C=C/c1ccccc1)Nc1ccc(N2CCN(C(=O)c3ccc(F)cc3)CC2)cc1` registered an MIC90 of 25 µg/mL (≈ 58.2 µM). Same read-out and setting: next, `O=C(/C=C/c1ccc([N+](=O)[O-])cc1)Nc1ccc(N2CCN(C(=O)c3ccc([N+](=O)[O-])cc3)CC2)cc1`: over 50 µg/mL; `O=C(/C=C/c1ccccc1)Nc1ccc(N2CCN(C(=O)c3ccc(F)cc3)CC2)c(F)c1`: over 50 µg/mL. The same measure, in the same setting: next, `O=C(/C=C/c1ccc([N+](=O)[O-])cc1)Nc1ccc(N2CCN(C(=O)Oc3ccccc3)CC2)cc1`: over 50 µg/mL. Same read-out and setting: next, `CN1CCN(c2ccc(NC(=O)/C=C/c3ccc([N+](=O)[O-])cc3)cc2F)CC1`: 25 µg/mL (≈ 65 µM); `O=C(/C=C/c1ccccc1)Nc1ccc(N2CCNCC2)cc1`: 12.5 µg/mL (≈ 40.7 µM). `O=C(/C=C/c1ccccc1)Nc1ccc(N2CCN(C(=O)c3ccncc3)CC2)c(F)c1` yielded an MIC90 of over 50 µg/mL. Still for that read-out and setting: for `CC(C)(C)OC(=O)N1CCN(c2ccc(NC(=O)/C=C/c3ccccc3)cc2F)CC1` the value was 50 µg/mL (≈ 118 µM); for `CCOC(=O)N1CCN(c2ccc(NC(=O)/C=C/c3ccc([N+](=O)[O-])cc3)cc2)CC1`, over 50 µg/mL. Same read-out and setting: next, `O=C(/C=C/c1ccccc1)Nc1ccc(N2CCN(C(=O)Oc3ccccc3)CC2)c(F)c1`: over 50 µg/mL. Still for that read-out and setting: next, `O=C(/C=C/c1ccc([N+](=O)[O-])cc1)Nc1ccc(N2CCN(C(=O)c3cc(Cl)cc(Cl)c3)CC2)cc1`: over 50 µg/mL; `O=C(/C=C/c1ccccc1)Nc1ccc(N2CCN(C(=O)Oc3ccccc3)CC2)cc1`: over 50 µg/mL; `O=C(/C=C/c1ccccc1)Nc1ccc(N2CCN(c3ccccn3)CC2)cc1`: over 50 µg/mL. `O=C(/C=C/c1ccccc1)Nc1ccc(N2CCN(C(=O)c3cc(Cl)cc(Cl)c3)CC2)cc1` displayed an MIC90 of over 50 µg/mL.

Take `O=C(/C=C/c1ccccc1)Nc1ccc(N2CCN(C(=O)c3ccc([N+](=O)[O-])cc3)CC2)c(F)c1`: the MIC90 came to 12.5 µg/mL (≈ 26.3 µM). In turn, `O=C(/C=C/c1ccc([N+](=O)[O-])cc1)Nc1ccc(N2CCN(c3ccccn3)CC2)c(F)c1` had an MIC90 of over 50 µg/mL. Still for that read-out and setting: next, `CCOC(=O)N1CCN(c2ccc(NC(=O)/C=C/c3ccc([N+](=O)[O-])cc3)cc2F)CC1`: over 50 µg/mL. The same measure, in the same setting: next, `O=C(/C=C/c1ccccc1)Nc1ccc(N2CCNCC2)c(F)c1`: 25 µg/mL (≈ 76.8 µM). `O=C(/C=C/c1ccc([N+](=O)[O-])cc1)Nc1ccc(N2CCN(C(=O)c3ccc([N+](=O)[O-])cc3)CC2)c(F)c1` came in with an MIC90 of over 50 µg/mL.

Take `O=C(/C=C/c1ccc([N+](=O)[O-])cc1)Nc1ccc(N2CCN(C(=O)c3ccc(F)cc3)CC2)cc1`: the MIC90 came to 12.5 µg/mL (≈ 26.3 µM). Same read-out and setting: next, `COC(=O)N1CCN(c2ccc(NC(=O)/C=C/c3ccc([N+](=O)[O-])cc3)cc2)CC1`: over 50 µg/mL; `O=C(/C=C/c1ccccc1)Nc1ccc(N2CCN(C(=O)c3ccccc3C(F)(F)F)CC2)c(F)c1`: 3.12 µg/mL (≈ 6.28 µM); `O=C(/C=C/c1ccccc1)Nc1ccc(N2CCN(C(=O)c3ccncc3)CC2)cc1`: 50 µg/mL (≈ 121 µM). Compound `CCOC(=O)N1CCN(c2ccc(NC(=O)/C=C/c3ccccc3)cc2F)CC1` came in with an MIC90 of over 50 µg/mL. In turn, `CC(C)(C)OC(=O)N1CCN(c2ccc(NC(=O)/C=C/c3ccc([N+](=O)[O-])cc3)cc2)CC1` gave an MIC90 of 12.5 µg/mL (≈ 27.6 µM). The same measure, in the same setting: for `O=C(/C=C/c1ccccc1)Nc1ccc(N2CCN(c3ccccn3)CC2)c(F)c1` the value was over 50 µg/mL. For the compound `O=C(/C=C/c1ccc([N+](=O)[O-])cc1)Nc1ccc(N2CCN(c3ccccn3)CC2)cc1`, the MIC90 was over 50 µg/mL. On the same count and under the same terms, for `CCN1CCN(c2ccc(NC(=O)/C=C/c3ccccc3)cc2)CC1` the value was 12.5 µg/mL (≈ 37.3 µM). Still for that read-out and setting: for `CN1CCN(c2ccc(NC(=O)/C=C/c3ccc([N+](=O)[O-])cc3)cc2)CC1` the value was 12.5 µg/mL (≈ 34.1 µM); for `CCN1CCN(c2ccc(NC(=O)/C=C/c3ccccc3)cc2F)CC1`, 12.5 µg/mL (≈ 35.4 µM). The same measure, in the same setting: for `O=C(/C=C/c1ccc([N+](=O)[O-])cc1)Nc1ccc(N2CCNCC2)cc1` the value was 50 µg/mL (≈ 142 µM); for `O=C(/C=C/c1ccc([N+](=O)[O-])cc1)Nc1ccc(N2CCN(C(=O)c3ccncc3)CC2)c(F)c1`, 12.5 µg/mL (≈ 26.3 µM); for `COC(=O)N1CCN(c2ccc(NC(=O)/C=C/c3ccccc3)cc2)CC1`, over 50 µg/mL. The compound `O=C(/C=C/c1ccc([N+](=O)[O-])cc1)Nc1ccc(N2CCN(C(=O)c3ccncc3)CC2)cc1` registered an MIC90 of over 50 µg/mL. The same measure, in the same setting: next, `O=C(/C=C/c1ccccc1)Nc1ccc(N2CCN(C(=O)c3cc(Cl)cc(Cl)c3)CC2)c(F)c1`: 12.5 µg/mL (≈ 25.1 µM); `O=C(/C=C/c1ccc([N+](=O)[O-])cc1)Nc1ccc(N2CCN(C(=O)c3ccc(F)cc3)CC2)c(F)c1`: 12.5 µg/mL (≈ 25.4 µM).

For `O=C(/C=C/c1ccc([N+](=O)[O-])cc1)Nc1ccc(N2CCN(C(=O)c3cc(Cl)cc(Cl)c3)CC2)c(F)c1`, the MIC90 came out at 12.5 µg/mL (≈ 23 µM). Take `CN1CCN(c2ccc(NC(=O)/C=C/c3ccccc3)cc2)CC1`: the MIC90 was found to be 6.25 µg/mL (≈ 19.4 µM).

A further series relates to Vero. Nature of the series: Cytotoxicity against African green monkey Vero cells after 72 hrs by MTT assay. Format: cell-based. To be noted: Chlorocebus sabaeus. In short, it runs like this:
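Vero cells subcultured, then exposed to compound at 125, 62.5 and 31.25 μg/ml for 72 h. MTT added for a further 4 h; formazan dissolved in DMSO. Viability read from tetrazolium-to-formazan conversion and reported as IC50.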
Background: Tetrazolium assays rely on reduction of a dye to a coloured formazan, in cell work by metabolically active cells.
As for `O=C(/C=C/c1ccc([N+](=O)[O-])cc1)Nc1ccc(N2CCN(C(=O)c3ccc(F)cc3)CC2)cc1`, the IC50 – broadly, the point on the concentration scale where inhibition reaches its midpoint – is over 125 µg/mL. The same measure, in the same setting: next, `O=C(/C=C/c1ccccc1)Nc1ccc(N2CCN(C(=O)c3ccccc3C(F)(F)F)CC2)c(F)c1`: over 125 µg/mL; `CCN1CCN(c2ccc(NC(=O)/C=C/c3ccccc3)cc2F)CC1`: over 125 µg/mL.

In turn, `O=C(/C=C/c1ccc([N+](=O)[O-])cc1)Nc1ccc(N2CCN(C(=O)c3ccncc3)CC2)c(F)c1` returned an IC50 of over 125 µg/mL. `CN1CCN(c2ccc(NC(=O)/C=C/c3ccccc3)cc2)CC1` gave an IC50 of over 125 µg/mL.

Tested on in the next series: not listed separately
Nature of the series: Selectivity index, ratio of IC50 for African green monkey Vero cells to MIC for Mycobacterium tuberculosis H37Rv. The following applies: read-out: Selectivity Index. Format: toxicity, cell-based. In short, it runs like this:
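SI = Vero IC50 / H37Rv MIC. Vero cytotoxicity by MTT: subcultured cells exposed 72 h to 125, 62.5, 31.25 μg/ml; MTT added 4 h, formazan dissolved in DMSO. MIC by REMA: H37Rv in 7H9 broth, 1.56–50 μg/ml serial dilutions, 7 days then resazurin 1 day, visual colour read.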
Turning to `O=C(/C=C/c1ccc([N+](=O)[O-])cc1)Nc1ccc(N2CCN(C(=O)c3ccc(F)cc3)CC2)cc1`, the selectivity ratio was over 10. On to `O=C(/C=C/c1ccccc1)Nc1ccc(N2CCN(C(=O)c3ccccc3C(F)(F)F)CC2)c(F)c1`, for which the selectivity ratio was over 40. On the same count and under the same terms, next, `CCN1CCN(c2ccc(NC(=O)/C=C/c3ccccc3)cc2F)CC1`: over 10; `O=C(/C=C/c1ccc([N+](=O)[O-])cc1)Nc1ccc(N2CCN(C(=O)c3ccncc3)CC2)c(F)c1`: over 10. Still for that read-out and setting: for `CN1CCN(c2ccc(NC(=O)/C=C/c3ccccc3)cc2)CC1` the value was over 10.
